Experiments:
[1] = target: CDK2 (Homo sapiens, UniProt P24941); assay: ADP-Glo Kinase Assay, cell-free detection of CDK2 activity; assay type: biochemical
[2] = system: HCT116; assay: MTT anti-tumour cell proliferation in vitro, HCT116; assay type: cell-based; settings: Homo sapiens, HCT-116, 36 h, read-out: Cells IC50 (μM) HCT116
How it was run: (§1)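 Cells grown in RPMI1640 with 10% foetal bovine serum at 37 °C, 5% CO2. Seeded at 5000/well in triplicate and allowed 6 h to adhere. Treated with a concentration series of test compound for 36 h. Reference CDK inhibitor at the same concentrations served as positive control, and DMSO as negative control. Stained with 5% MTT; absorbance read at 570 nm.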

[3] = system: A549; assay: MTT anti-tumour cell proliferation in vitro, A549; assay type: cell-based; settings: Homo sapiens, A549, 36 h, read-out: Cells IC50 (μM) A549
How it was run: as §1

## CNC(=O)c1nn(C)c2c1C(C)(C)Cc1cnc(Nc3ccc(N4CCN(C)CC4)cc3)nc1-2 [Milciclib]
[1]
  IC50: 52.7 ± 3.1 nM
[2]
  IC50: 1.1 ± 0.3 µM
[3]
  IC50: 3.7 ± 0.4 µM

From article PMC6882486 (Journal of Enzyme Inhibition and Medicinal Chemistry, 2019)
